Laboratory results reported in paper PMC4123212 (Chemistry & biology, 2014).

What was measured:
Erk2^DS1 [1] = molecular target: T1, Erk2^DS1 (Rattus norvegicus, UniProt P63086, C164L/Q103T); test: Activation inhibition assay; type: biochemical; conditions: Erk2^DS1, ATP 5 µM, bis-phosphorylated Erk2 by ELISA
Procedure, shortened: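 Erk2 variant preincubated 30 min at RT with ATP (5 µM) and titrated test compound (2% DMSO) in 50 mM MOPS pH 7.4, 10 mM MgCl2, 1 mM DTT, 0.001% Tween 20, 0.1 mg/mL BSA. MEK2 then added and incubated at RT; enzyme levels and times set by linearity. Quenched with 20 mM EDTA, plate-bound overnight at 4 °C, then anti-phospho-Erk2/HRP ELISA. EC50 from nonlinear regression; triplicates.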

Erk2^WT [2] = molecular target: T2, Erk2^WT (Rattus norvegicus, UniProt P63086); test: Activation inhibition assay; type: biochemical; conditions: ELISA
Erk2^DS1 [3] = molecular target: T1, Erk2^DS1; test: Activation inhibition assay; type: biochemical; conditions: Erk2^DS1, PhosTag-acrylamide PAGE
Procedure, shortened: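 This run uses the MOPS/MgCl2 activation setup (ATP 5 µM, 30 min compound preincubation at RT) but with tenfold more MEK2. Reactions were stopped in SDS loading buffer without EDTA. Erk2 phospho-forms were resolved by SDS-PAGE in gels containing 50 µM PhosTag-acrylamide and 100 µM MnCl2.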

[4] = molecular target: GFP-tagged Erk2^DS1 in HEK293 cells (Rattus norvegicus, UniProt P63086, C164L/Q103T); test: In-cell activation inhibition, EGF-stimulated HEK293 cells; type: cell-based; conditions: 2 at 100-1000 nM, SB203580 1000 nM, immunoblot
Procedure, shortened: (§1)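 Low-passage HEK293 transiently transfected with GFP-Erk2 plasmid, split next day into 96-well format, serum-starved 24 h. Test compound added for 1 h at 37 °C (final 1% DMSO), then human EGF 50 ng/mL for 5 min at 37 °C. DMSO controls with and without EGF. Cells lysed by boiling in SDS loading buffer; SDS-PAGE, immunoblot for GFP and ppErk.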

[5] = molecular target: GFP-tagged Erk2^WT in HEK293 cells (Rattus norvegicus, UniProt P63086); test: as above; type: cell-based; conditions: 2 at 100-1000 nM, SB203580 1000 nM, immunoblot
Procedure, shortened: as §1

phospho-Erk2^DS2 = phospho-Erk2^DS2 (Rattus norvegicus, UniProt P63086, C164L/Q103A); test: Phosphatase inhibition: DUSP6-mediated dephosphorylation; type: biochemical; conditions: phospho-Erk2^DS2, relative to apo enzyme, ELISA
phospho-Erk2^WT = phospho-Erk2^WT (Rattus norvegicus, UniProt P63086); test: as above; type: biochemical; conditions: ELISA
Erk2^WT [6] = molecular target: T2, Erk2^WT; test: DUSP6 activation inhibition; type: biochemical; conditions: inhibitor 5 µM, 4-MUP turnover
Procedure, shortened: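 DUSP6 (140 nM) added for 1 h at RT, then 4-MUP (250 µM). Fluorescence read at Ex/Em 355/460 nm after 2 h at RT; Erk2-free wells used as background.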

Erk2^WT [7] = molecular target: T2, Erk2^WT; conditions: Ki values reported previously, ref Hari et al., 2013; cited from earlier work
Erk2^DS1 (Q103T/C164L) = conditions: ref Hari et al., 2013; cited from earlier work
Erk2^DS2 (Q103A/C164L) = Erk2^DS2 (Q103A/C164L) (Rattus norvegicus, UniProt P63086, C164L/Q103A); conditions: ref Hari et al., 2013; cited from earlier work

With `C[S+]([O-])c1ccc(-c2nc(-c3ccncc3)c(-c3ccc(F)cc3)[nH]2)cc1` (centres unmarked) [SB203580] the “Inhibition of dual phosphorylation of Erk2's activation loop by MEK2” value (Erk2^DS1 [1]) was “only a minimal effect”, the “Decrease in the amount of activation loop phosphorylated Erk2 (MEK2)” value (Erk2^WT [2]) was “neither 2 nor SB203580 lead to a significant decrease” and the “Formation of bis-phosphorylated Erk2 (MEK2)” value (Erk2^DS1 [3]) was “comparable levels of bis-phosphorylation”. The “Cellular Erk2 activation upon EGF stimulation” value [4] was “had no effect”, the “Cellular Erk2 activation upon EGF stimulation” value [5] was “not affected” and the “Effect on DUSP6-mediated dephosphorylation of the TxY motif” value (phospho-Erk2^DS2) was “enhanced the phosphatase activity of DUSP6”. The “Effect on DUSP6-mediated dephosphorylation” value (phospho-Erk2^WT) was “none of the inhibitors affected”, the “Effect on Erk2-mediated activation of DUSP6” value (Erk2^WT [6]) was “none of these ligands affected” and the “Inhibition of wild type Erk2” value (Erk2^WT [7]) was “very weakly inhibited”. The “Sensitivity of drug sensitive Erk2 mutant to inhibitor” value (Erk2^DS1 (Q103T/C164L)) was “highly sensitive” and the “Sensitivity of drug sensitive Erk2 mutant to inhibitor” value (Erk2^DS2 (Q103A/C164L)) was “highly sensitive”.
